Values without a mark were called inactive.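 How the source made its calls: active means GFP response vs DMSO above 150% with enough events counted; inconclusive means fewer than 70 events counted for a yeast strain; inactive means the rest.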
Test: yeast TOR reporter LAP4-GFP retest – cell-based, third cherry pick, flow cytometry, confirmation (AID 504338);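 further: ratio to plate DMSO wells so 100% equals DMSO level rather than 0%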
Settings: S. cerevisiae LAP4-GFP strain, 3 h, at 10 µM, stronger effect = higher value
How it was run: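 Assay system – yeast LAP4-GFP strain · Buffer or medium – synthetic complete medium · Times – compound exposure for 3 h at 30 °C · Technique – flow cytometric GFP fluorescence · Evaluation – median GFP fluorescence as percent of plate DMSO-well average · Benchmarks – rapamycin 400 ng/mL as positive control, DMSO wells as reference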

| SMILES | GFP response vs DMSO [%] |
| --- | --- |
| CN(C)C(=O)Oc1ccc(Cl)c2cccnc12 | 106 |
| CN(C)C(=O)Oc1ccnc2cc(Cl)ccc12 | 107 |
| CCN1CCN(c2ncnc3ccc(Br)cc23)CC1 | 108 |
| Cc1ccc2c(c1N)C(=O)c1ccccc1C2=O | 104 |
| CN1CCN(c2ncnc3ccc(Br)cc23)CC1 | 107 |
| C/C(O)=C(\C#N)C(=O)Nc1cc(Br)ccc1Br | 106 |
